Drawing on ChEMBL document CHEMBL1806390, “Synthesis and biological evaluation of naphthyl phenyl ethers (NPEs) as novel nonnucleoside HIV-1 reverse transcriptase inhibitors” (Bioorg Med Chem, 2011), this text covers EC50, CC50 and selectivity ratio for 22 compounds.

Data set [1] relates to Human immunodeficiency virus 1. Put plainly: Antiviral activity against 0.06 MOI Human immunodeficiency virus 1 IIIB infected in C8166 cells assessed as reduction in virus-induced cytopathic effect after 3 days by syncytium reduction assay. It counts as functional, organism-based. Particulars: C8166, 72 h. The method, boiled down:
(§1)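 C8166 cells (4 × 10^5/mL) infected at MOI 0.06 in presence of serial compound dilutions; AZT as drug control. Cultured 3 days at 37 °C, syncytia (multinucleated giant cells) counted under inverted microscope; EC50 = concentration blocking syncytium formation by 50%. Mean of at least two separate experiments.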
Background: Protection from cytopathic effect is a common read-out in antiviral testing.

For data set [2], the system named is Human immunodeficiency virus 1. Put plainly: Antiviral activity against 0.06 MOI Human immunodeficiency virus 1 IIIB A17 harboring reverse transcriptase K103N and Y181C double mutant infected in C8166 cells assessed as reduction in virus-induced cytopathic effect after 3 days by syncytium reduction assay. It counts as functional, organism-based. Particulars: Human immunodeficiency virus 1, IIIB A17, C8166, 72 h. The method, boiled down: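 C8166 cells (4 × 10^5/mL) infected with HIV-1 IIIB A17 (K103N+Y181C) at MOI 0.06 in presence of graded compound concentrations; AZT drug control. Cultured 3 days at 37 °C, syncytia (multinucleated giant cells) counted under inverted microscope; EC50 as concentration blocking syncytium formation by 50%. Mean of at least two separate experiments.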

Data set [3] concerns Human immunodeficiency virus 2. Put plainly: Antiviral activity against Human immunodeficiency virus 2 ROD infected in C8166 cells assessed as reduction in virus-induced cytopathic effect after 3 days by syncytium reduction assay. It counts as functional, organism-based. Particulars: Human immunodeficiency virus 2, ISOLATE ROD, C8166, 72 h. The method, boiled down: as §1
A short description of data set [4]: Cytotoxicity against human C8166 cells by MTT assay. It counts as cell-based. The method, boiled down: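 MTT colorimetric assay on C8166 cells, absorbance read at 570/630 nm; CC50 (concentration reducing viable cells by 50%) taken from dose-response curve. Mean of at least two separate experiments.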
In general terms: Formazan colour is commonly taken as a measure of viable cells.

Data set [5] in a line: Selectivity index, ratio of CC50 for human C8166 cells to EC50 for wild type HIV1 IIIB infected in C8166 cells. It counts as toxicity, cell-based. Particulars: read-out: Ratio CC50/EC50. The method, boiled down:
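SI computed as CC50 (MTT, C8166 cells) divided by EC50 against HIV-1 IIIB from syncytium reduction in C8166 cells at MOI 0.06, 3 days at 37 °C.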

SMILES strings stand for the structures. Where only a bound is given, the exact number is not on record here.

Regarding `Cc1cc(S(N)(=O)=O)ccc1NC(=O)COc1ccc(F)cc1Oc1ccc2ccccc2c1`, the figures for the concentration giving a half-maximal response (EC50) in data set [1], in data set [2] and in data set [3] were 0.0455 µM, 3.29 µM and 96.6 µM, respectively. For the same compound, the CC50 in data set [4] was found to be 68.5 µM. Further, in data set [5], the selectivity ratio was 1510.
As to `Cc1cc(S(N)(=O)=O)ccc1NC(=O)COc1ccc(Cl)cc1Oc1ccc2ccccc2c1`, the values for the 50% effective concentration (EC50) in data set [1], in data set [2] and in data set [3] were 0.0791 µM, 1.79 µM and 27.3 µM, respectively. Moreover, in data set [4], the midpoint of cytotoxicity, the CC50, lay at 119 µM. For the same compound, the selectivity ratio in data set [5] is 1500.
`Cc1cc(S(N)(=O)=O)ccc1NC(=O)COc1ccc(Cl)cc1Oc1c(C)cc2ccccc2c1Cl`: the EC50 in data set [1] was found to be 0.0731 µM; in data set [2], 1.07 µM; in data set [3], 3 µM. The compound also yielded a CC50 in data set [4] of 42.6 µM. Further, in data set [5], the selectivity ratio was found to be 583.
Take `Cc1cc(S(N)(=O)=O)ccc1NC(=O)COc1ccc(F)cc1Oc1ccc2ccccc2c1Br`: the EC50 in data set [1] was found to be 0.0858 µM; in data set [2], 1.59 µM; in data set [3] it was 6.17 µM. In data set [4], this compound came in with a CC50 of 39.5 µM. Further, the selectivity ratio in data set [5] was 460.
Regarding `Cc1cc(S(N)(=O)=O)ccc1NC(=O)COc1ccc(F)cc1Oc1ccc2cc(C#N)ccc2c1Cl`, the results for the EC50 in data set [1], in data set [2] and in data set [3] were 0.00472 µM, 0.54 µM and 235 µM, respectively. Also, half-maximal cytotoxicity in data set [4] (CC50) was put at 39.7 µM. For the same compound, the selectivity ratio in data set [5] is 8410.
On to `Cc1cc(S(N)(=O)=O)ccc1NC(=O)COc1ccc(Cl)cc1Oc1ccc2cc(Br)ccc2c1`, for which the concentration for a half-maximal effect (EC50) in data set [1] was 0.244 µM; in data set [2], 2.49 µM; in data set [3], 20 µM. The compound also returned a CC50 in data set [4] of 31.3 µM. The selectivity ratio in data set [5] was found to be 128.
For `Cc1cc(S(N)(=O)=O)ccc1NC(=O)COc1ccc(Cl)cc1Oc1cc2ccccc2cc1C`, the half-maximal effective concentration (EC50) in data set [1] was 0.0584 µM; in data set [2] it was 0.76 µM; in data set [3], 20.7 µM. This compound displayed a cytotoxic concentration (CC50) in data set [4] of 76.7 µM. For the same compound, the selectivity ratio in data set [5] turned out to be 1310.
As to `Cc1cc(S(N)(=O)=O)ccc1NC(=O)COc1ccc(F)cc1Oc1cccc2ccccc12`, the half-maximal effective concentration (EC50) in data set [1] was 0.137 µM; in data set [2] it was 1.68 µM; in data set [3], 17 µM. This compound also gave a half-maximal cytotoxic concentration (CC50) in data set [4] of 33.1 µM. In addition, in data set [5], the selectivity ratio turned out to be 240.
Regarding `Cc1cn([C@H]2C[C@H](N=[N+]=[N-])[C@@H](CO)O2)c(=O)[nH]c1=O` [ZIDOVUDINE], the half-maximal effective concentration (EC50) was found to be 0.0106 µM in data set [1], 0.00812 µM in data set [2] and 0.129 µM in data set [3]. In data set [4], this compound had a half-maximal cytotoxic concentration (CC50) of 5600 µM. Further, in data set [5], the selectivity ratio turned out to be 529000.
For `Cc1cc(S(N)(=O)=O)ccc1NC(=O)COc1ccc(F)cc1Oc1ccc2ccccc2c1C`, in that order: 0.183 µM, 1.15 µM, 26.4 µM, 56.1 µM and 306.
As to `Cc1cc(S(N)(=O)=O)ccc1NC(=O)COc1ccc(F)cc1Oc1ccc2cc(Br)ccc2c1`, the EC50 in data set [1] amounted to 0.181 µM; in data set [2], 1.77 µM; in data set [3] it was 96 µM. In data set [4], this compound registered a 50% cytotoxic concentration (CC50) of more than 358 µM. For the same compound, in data set [5], the selectivity ratio is more than 1970.
As for `Cc1cc(S(N)(=O)=O)ccc1NC(=O)COc1ccc(F)cc1Oc1c(C)cc2ccccc2c1Cl`, the 50% effective concentration (EC50) in data set [1] worked out at 0.198 µM; in data set [2], 1.39 µM; in data set [3], 18.8 µM. Also, it took 55.6 µM to reach half-maximal cytotoxicity in data set [4] (CC50). Besides, the selectivity ratio in data set [5] was determined as 280.
For `Cc1cc(S(N)(=O)=O)ccc1NC(=O)COc1ccc(Cl)cc1Oc1ccc2ccccc2c1Br`, in that order: 0.0879 µM, 1.34 µM, 137 µM, 48.1 µM and 547.
As for `Cc1cc(S(N)(=O)=O)ccc1NC(=O)COc1ccc(Cl)cc1Oc1ccc2cc(C#N)ccc2c1`, the 50% effective concentration (EC50) in data set [1] is 0.117 µM; in data set [2] it was 2.33 µM; in data set [3], more than 383 µM. The same compound registered a CC50 in data set [4] of more than 383 µM. The selectivity ratio in data set [5] is more than 3290.
On to `Cc1cc(S(N)(=O)=O)ccc1NC(=O)COc1ccc(F)cc1Oc1ccc2cc(C#N)ccc2c1Br`, for which the EC50 in data set [1] turned out to be 0.0046 µM; in data set [2] it was 0.82 µM; in data set [3], 4.4 µM. In data set [4], this compound displayed a CC50 of 35.3 µM. Further, the selectivity ratio in data set [5] was determined as 7670.
For the compound `Cc1cc(S(N)(=O)=O)ccc1NC(=O)COc1ccc(F)cc1Oc1ccc2cc(Br)ccc2c1Cl`, the EC50 was determined as 0.1 µM in data set [1], 1.2 µM in data set [2] and 11.5 µM in data set [3]. In data set [4], this compound gave a CC50 of 195 µM. In addition, in data set [5], the selectivity ratio amounted to 1950.
Take `Cc1cc(S(N)(=O)=O)ccc1NC(=O)COc1ccc(F)cc1Oc1cc2ccccc2cc1C`: the concentration for a half-maximal effect (EC50) in data set [1] is 0.14 µM; in data set [2], 1.09 µM; in data set [3], 126 µM. Moreover, it took 66.9 µM to reach half-maximal cytotoxicity in data set [4] (CC50). In addition, in data set [5], the selectivity ratio stood at 476.
As to `Cc1cc(S(N)(=O)=O)ccc1NC(=O)COc1ccc(Cl)cc1Oc1ccc2ccccc2c1Cl`, the concentration for a half-maximal effect (EC50) in data set [1] stood at 0.169 µM; in data set [2], 1.73 µM; in data set [3], 13.3 µM. This compound returned a CC50 in data set [4] of 40.7 µM. Moreover, in data set [5], the selectivity ratio was 241.
For `Cc1cc(S(N)(=O)=O)ccc1NC(=O)COc1ccc(F)cc1Oc1ccc2cccc(F)c2c1`, in that order: 0.0924 µM, 1.45 µM, 66.3 µM, 171 µM and 1850.
For the compound `Cc1cc(S(N)(=O)=O)ccc1NC(=O)COc1ccc(Cl)cc1C(=O)c1cc(Cl)cc(C#N)c1`, the concentration for a half-maximal effect (EC50) worked out at 0.00068 µM in data set [1], 0.00138 µM in data set [2] and 2.18 µM in data set [3]. Besides, the CC50 in data set [4] was more than 386 µM. Also, the selectivity ratio in data set [5] was more than 567000.
On to `Cc1cc(S(N)(=O)=O)ccc1NC(=O)COc1ccc(F)cc1Oc1ccc2ccccc2c1Cl`, for which the EC50 in data set [1] came out at 0.186 µM; in data set [2], 3.09 µM; in data set [3] it was 136 µM. Half-maximal cytotoxicity in data set [4] (CC50) was put at 47.1 µM. In data set [5], the selectivity ratio is 254.
As for `Cc1cc(S(N)(=O)=O)ccc1NC(=O)COc1ccc(F)cc1Oc1ccc2cc(C#N)ccc2c1`, the concentration for a half-maximal effect (EC50) in data set [1] came to 0.0388 µM; in data set [2], 1.02 µM; in data set [3] it was 166 µM. Besides, the CC50 in data set [4] is more than 396 µM. Further, the selectivity ratio in data set [5] is more than 10200.

One may read the EC50 as the concentration at which the effect is half-maximal. As usually defined, the CC50 is the concentration that lowers cell viability or growth by half. A low value points to harm at low concentration.
